Data taken from ChEMBL document CHEMBL1759888, “Biological evaluation of polyhalo 1,3-diazaheterocycle fused isoquinolin-1(2H)-imine derivatives” (Eur J Med Chem, 2011).
Converted amounts (≈) assume the structure as drawn.

What was measured:
H22 [1] = assay: Antitumor activity against mouse H22 cells xenografted in Kunming mouse assessed as tumor growth inhibition rate at 20 mg/kg, po administered for 10 days relative to control; assay type: functional; details: H22, 240 h
How it was run: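 H22 tumour cells were harvested in exponential growth and inoculated subcutaneously into the right flank axilla. Mice were randomised into groups of 10. Test compound in 0.5% CMC-Na was given intragastrically daily for 10 days. Solvent controls got an equal volume of CMC-Na, and positive controls got cyclophosphamide 20 mg/kg ip in saline. Tumours were weighed at sacrifice to give the inhibition rate.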

CCRF S-180 [2] = assay: Antitumor activity against mouse S180 cells xenografted in Kunming mouse assessed as tumor growth inhibition rate at 20 mg/kg, po administered for 10 days relative to control; assay type: functional; details: CCRF S-180, 240 h
How it was run: (§1)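 Tumour cells taken in exponential growth and inoculated subcutaneously into the right flank axilla. Mice randomised, 10 per group. Compound in 0.5% CMC-Na given intragastrically daily for 10 days. Solvent control got an equal volume of vehicle; positive control got cyclophosphamide 20 mg/kg i.p. in saline. Tumours weighed at sacrifice; inhibition rate calculated against solvent control.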

CCRF S-180 [3] = assay: Antitumor activity against mouse S180 cells xenografted in po dosed Kunming mouse assessed as tumor tumor growth inhibition rate administered for 10 days relative to control; assay type: functional, organism-based; how it was run: as §1
A-431 = assay: Anticancer activity against human A431 cells after 72 hrs by MTT assay; details: A-431, 72 h
CCRF S-180 [4] = assay: Antitumor activity against mouse S180 cells xenografted in Kunming mouse assessed as tumor tumor growth inhibition rate at 10 mg/kg, po administered for 10 days relative to control; assay type: functional; details: CCRF S-180, 240 h; how it was run: as §1
HepG2 = assay: Anticancer activity against human HepG2 cells after 72 hrs by MTT assay; details: HepG2, 72 h
Mus musculus [5] = assay: Toxicity in Kunming mouse assessed as mouse mortality at 4500 mg/kg, po administered in 24 hr duration measured after 7 days; assay type: organism-based; design: dose 4500 mg/kg, route oral; details: in vivo, 168 h
How it was run: (§2)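 Acute toxicity test in Kunming mice (18–22 g), each group treated with one compound. The compound was given orally within 24 h, and mice were then monitored continuously for up to 7 days for abnormal behaviour or death.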

CCRF S-180 [6] = assay: Antitumor activity against mouse S180 cells xenografted in Kunming mouse assessed as tumor growth inhibition rate at 30 mg/kg, po administered for 10 days relative to control; assay type: functional; details: CCRF S-180, 240 h; how it was run: as §1
K562 = assay: Anticancer activity against human K562 cells after 48 hrs by MTT assay; details: K562, 48 h
HL-60 = assay: Anticancer activity against human HL60 cells after 48 hrs by MTT assay; details: HL-60, 48 h
H22 [7] = assay: Antitumor activity against mouse H22 cells xenografted in Kunming mouse assessed as tumor growth inhibition rate at 30 mg/kg, po administered for 10 days relative to control; assay type: functional; details: H22, 240 h; how it was run: as §1
H22 [8] = assay: Antitumor activity against mouse H22 cells xenografted in Kunming mouse assessed as tumor growth inhibition rate at 10 mg/kg, po administered for 10 days relative to control; assay type: functional; details: H22, 240 h; how it was run: as §1
SK-OV-3 = assay: Anticancer activity against human SKOV3 cells after 72 hrs by MTT assay; details: SK-OV-3, 72 h
[9] = Lipophilicity, log P of the compound; assay type: physicochemical; details: octanol/water
CCRF S-180 [10] = assay: Antitumor activity against mouse S180 cells xenografted in Kunming mouse assessed as tumor growth inhibition rate at 90 mg/kg, po administered for 10 days relative to control; assay type: functional; details: CCRF S-180, 240 h; how it was run: as §1
H22 [11] = assay: Antitumor activity against mouse H22 cells xenografted in Kunming mouse assessed as tumor growth inhibition rate at 80 mg/kg, po administered for 10 days relative to control; assay type: functional; details: H22, 240 h; how it was run: as §1
H22 [12] = assay: Antitumor activity against mouse H22 cells xenografted in Kunming mouse assessed as tumor growth inhibition rate at 240 mg/kg, po administered for 10 days relative to control; assay type: functional; details: H22, 240 h; how it was run: as §1
CCRF S-180 [13] = assay: Antitumor activity against mouse S180 cells xenografted in Kunming mouse assessed as tumor growth inhibition rate at 60 mg/kg, po administered for 10 days relative to control; assay type: functional; details: CCRF S-180, 240 h; how it was run: as §1
CCRF S-180 [14] = assay: Antitumor activity against mouse S180 cells xenografted in Kunming mouse assessed as tumor growth inhibition rate at 180 mg/kg, po administered for 10 days relative to control; assay type: functional; details: CCRF S-180, 240 h; how it was run: as §1
Mus musculus [15] = assay: Toxicity in Kunming mouse assessed as mouse mortality at 5000 mg/kg, po administered in 24 hr duration measured after 7 days; assay type: organism-based; design: dose 5000 mg/kg, route oral; details: in vivo, 168 h; how it was run: as §2
H22 [16] = assay: Antitumor activity against mouse H22 cells xenografted in Kunming mouse assessed as tumor growth inhibition rate at 70 mg/kg, po administered for 10 days relative to control; assay type: functional; details: H22, 240 h; how it was run: as §1
H22 [17] = assay: Antitumor activity against mouse H22 cells xenografted in Kunming mouse assessed as tumor growth inhibition rate at 35 mg/kg, po administered for 10 days relative to control; assay type: functional; details: H22, 240 h; how it was run: as §1
H22 [18] = assay: Antitumor activity against mouse H22 cells xenografted in Kunming mouse assessed as tumor growth inhibition rate at 140 mg/kg, po administered for 10 days relative to control; assay type: functional; details: H22, 240 h; how it was run: as §1

IC50 (A-431) | IC50 (HepG2) | IC50 (K562) | IC50 (HL-60) | IC50 (SK-OV-3) | logP [9] | Structure (SMILES) | also measured
 |  |  |  |  |  | O=P1(N(CCCl)CCCl)NCCCO1 (stereo not given) [CYCLOPHOSPHAMIDE ANHYDROUS] | inhibition in vivo at 20 mg/kg (H22 [1]): 56.2%; inhibition in vivo at 20 mg/kg (CCRF S-180 [2]): 81.7%
4.3 µg/mL (≈ 10.3 µM) | 8.4 µg/mL (≈ 20.2 µM) | 0.5 µg/mL (≈ 1.2 µM) | 4.7 µg/mL (≈ 11.3 µM) | 15.1 µg/mL (≈ 36.2 µM) | 3.44 | N#Cc1c(F)c(F)c2c(C(=O)c3ccc(Cl)cc3)c3n(c(=N)c2c1F)CCCN3 | 
> 1000 µg/mL | 277 µg/mL (≈ 621 µM) | 9.3 µg/mL (≈ 20.9 µM) | 58.2 µg/mL (≈ 131 µM) | 826 µg/mL (≈ 1850 µM) | 4.61 | Cc1ccc(C(=O)c2c3n(c(=N)c4c(Cl)c(C#N)c(Cl)c(Cl)c24)CCCN3)cc1 | 
2.4 µg/mL (≈ 6.28 µM) | 1.1 µg/mL (≈ 2.88 µM) | 0.02 µg/mL (≈ 0.0523 µM) | 0.3 µg/mL (≈ 0.785 µM) | 16.4 µg/mL (≈ 42.9 µM) | 2.71 | N#Cc1c(F)c(F)c2c(C(=O)c3ccccc3)c3n(c(=N)c2c1F)CCCN3 | 
10.1 µg/mL (≈ 23.4 µM) | 9.3 µg/mL (≈ 21.5 µM) | 1.2 µg/mL (≈ 2.78 µM) | 10.7 µg/mL (≈ 24.8 µM) | 51.2 µg/mL (≈ 119 µM) | 4.11 | N#Cc1c(Cl)c(Cl)c2c(C(=O)c3ccccc3)c3n(c(=N)c2c1Cl)CCCN3 | 
0.3 µg/mL (≈ 0.812 µM) | 0.1 µg/mL (≈ 0.271 µM) | 0.0002 µg/mL (≈ 0.000542 µM) | 0.008 µg/mL (≈ 0.0217 µM) | 0.2 µg/mL (≈ 0.542 µM) | 2.57 | N#Cc1c(F)c(F)c2c(C(=O)c3ccccc3)c3n(c(=N)c2c1F)CCO3 | 
40.6 µg/mL (≈ 105 µM) | 38.2 µg/mL (≈ 99.1 µM) | 1.6 µg/mL (≈ 4.15 µM) | 1.7 µg/mL (≈ 4.41 µM) | 50.1 µg/mL (≈ 130 µM) | 3.44 | CCOC(=O)c1c2n(c(=N)c3c(Cl)c(C#N)c(Cl)c(Cl)c13)CCN2 | 
20.4 µg/mL (≈ 63.2 µM) | 6.4 µg/mL (≈ 19.8 µM) | 0.4 µg/mL (≈ 1.24 µM) | 0.9 µg/mL (≈ 2.79 µM) | 6.2 µg/mL (≈ 19.2 µM) | 1.67 | CC(=O)c1c2n(c(=N)c3c(F)c(C#N)c(F)c(Cl)c13)CCN2 | 
14.5 µg/mL (≈ 34.6 µM) | 0.3 µg/mL (≈ 0.717 µM) | 2.2 µg/mL (≈ 5.25 µM) | 6 µg/mL (≈ 14.3 µM) | 17.4 µg/mL (≈ 41.6 µM) | 3.97 | N#Cc1c(Cl)c(Cl)c2c(C(=O)c3ccccc3)c3n(c(=N)c2c1Cl)CCO3 | 
8 µg/mL (≈ 17.2 µM) | 30 µg/mL (≈ 64.4 µM) | 1.2 µg/mL (≈ 2.57 µM) | 4.4 µg/mL (≈ 9.44 µM) | 52.2 µg/mL (≈ 112 µM) | 4.84 | N#Cc1c(Cl)c(Cl)c2c(C(=O)c3ccc(Cl)cc3)c3n(c(=N)c2c1Cl)CCCN3 | 
11 µg/mL (≈ 24.5 µM) | 2.7 µg/mL (≈ 6.02 µM) | 0.8 µg/mL (≈ 1.78 µM) | 24.2 µg/mL (≈ 53.9 µM) | 32.2 µg/mL (≈ 71.8 µM) | 3.39 | COc1ccc(C(=O)c2c3n(c(=N)c4c(Cl)c(C#N)c(Cl)c(Cl)c24)CCO3)cc1 | 
20.3 µg/mL (≈ 44.9 µM) | 37.6 µg/mL (≈ 83.2 µM) | 2.4 µg/mL (≈ 5.31 µM) | 2.6 µg/mL (≈ 5.75 µM) | 31.4 µg/mL (≈ 69.4 µM) | 4.76 | N#Cc1c(Cl)c(Cl)c2c(C(=O)c3ccc(Cl)cc3)c3n(c(=N)c2c1Cl)CCN3 | 
3.4 µg/mL (≈ 8.14 µM) | 4.4 µg/mL (≈ 10.5 µM) | 0.7 µg/mL (≈ 1.68 µM) | 0.8 µg/mL (≈ 1.92 µM) | 19.7 µg/mL (≈ 47.2 µM) | 4.03 | N#Cc1c(Cl)c(Cl)c2c(C(=O)c3ccccc3)c3n(c(=N)c2c1Cl)CCN3 | 

Structure (SMILES) | IC50 (A-431) | IC50 (HepG2) | IC50 (K562) | IC50 (HL-60) | IC50 (SK-OV-3) | logP [9] | also measured
CCOC(=O)c1c2n(c(=N)c3c(F)c(C#N)c(F)c(F)c13)CCN2 | 3.4 µg/mL (≈ 10.1 µM) | 0.4 µg/mL (≈ 1.19 µM) | 0.0005 µg/mL (≈ 0.00149 µM) | 0.02 µg/mL (≈ 0.0595 µM) | 0.04 µg/mL (≈ 0.119 µM) | 2.04 | inhibition (CCRF S-180 [3]): Dose-dependent effect; inhibition in vivo at 10 mg/kg (CCRF S-180 [4]): 39.2%; Activity (Mus musculus [5]): Toxic; inhibition in vivo at 30 mg/kg (CCRF S-180 [6]): 54.2%; inhibition in vivo at 30 mg/kg (H22 [7]): 27.5%; inhibition in vivo at 10 mg/kg (H22 [8]): 11.4%; inhibition in vivo at 90 mg/kg (CCRF S-180 [10]): 26.6%
N#Cc1c(F)c(Cl)c2c(C(=O)c3ccccc3)c3n(c(=N)c2c1F)CCCN3 | 0.5 µg/mL (≈ 1.25 µM) | 0.3 µg/mL (≈ 0.752 µM) | 0.03 µg/mL (≈ 0.0752 µM) | 0.01 µg/mL (≈ 0.0251 µM) | 1.2 µg/mL (≈ 3.01 µM) | 3.35 | inhibition (CCRF S-180 [3]): Dose-dependent effect; inhibition in vivo at 20 mg/kg (H22 [1]): 12.1%; inhibition in vivo at 80 mg/kg (H22 [11]): 28.2%; inhibition in vivo at 240 mg/kg (H22 [12]): 0%; inhibition in vivo at 20 mg/kg (CCRF S-180 [2]): 42.8%; inhibition in vivo at 60 mg/kg (CCRF S-180 [13]): 41.1%; inhibition in vivo at 180 mg/kg (CCRF S-180 [14]): 52.8%; Activity (Mus musculus [15]): Non-toxic
COc1ccc(C(=O)c2c3n(c(=N)c4c(F)c(C#N)c(F)c(F)c24)CCCN3)cc1 | 1.1 µg/mL (≈ 2.67 µM) | 0.8 µg/mL (≈ 1.94 µM) | 0.01 µg/mL (≈ 0.0243 µM) | 0.02 µg/mL (≈ 0.0485 µM) | 2.6 µg/mL (≈ 6.31 µM) | 2.7 | inhibition (CCRF S-180 [3]): Dose-dependent effect; inhibition in vivo at 70 mg/kg (H22 [16]): 45.6%; inhibition in vivo at 35 mg/kg (H22 [17]): 34.7%; inhibition in vivo at 140 mg/kg (H22 [18]): 29.3%; inhibition in vivo at 20 mg/kg (CCRF S-180 [2]): 35.9%; inhibition in vivo at 60 mg/kg (CCRF S-180 [13]): 38%; inhibition in vivo at 180 mg/kg (CCRF S-180 [14]): 19.1%; Activity (Mus musculus [15]): Non-toxic
